Assay results: ChEMBL document CHEMBL4028907, “Semisynthesis and Biological Evaluation of Xanthone Amphiphilics as Selective, Highly Potent Antifungal Agents to Combat Fungal Resistance” (J Med Chem, 2017)
In brackets after ≈: the same amount, converted by molar mass.

Assays:
Candida albicans [1] = experiment: Antifungal activity against drug resistant Candida albicans DF2672R after 24 hrs by two fold serial dilution method; format: functional
Summary of the method: (§1)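 Candida grown on Sabouraud dextrose agar at 35 °C for 24 h, adjusted to ~5×10^3 CFU/mL. Two-fold dilutions from 100 to 0.78 μg/mL in Sabouraud dextrose broth, incubated at 35 °C for 24 h. MIC is the lowest concentration inhibiting growth by eye and by OD600. CLSI-based with minor modifications.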

Candida albicans [2] = experiment: Antifungal activity against Candida albicans ATCC 10231 after 24 hrs by two fold serial dilution method; format: functional; conditions: ATCC 10231, 24 h; summary of the method: as §1
Staphylococcus aureus [3] = experiment: Antibacterial activity against Staphylococcus aureus DM4001R by two fold serial dilution method; format: functional
Summary of the method: (§2)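 Broth microdilution (CLSI, minor modifications) in Sabouraud dextrose, Mueller−Hinton or RPMI 1640 broth; two-fold serial dilutions of compound from stock to final 100 to 0.78 μg/mL. MIC taken as lowest concentration giving no visible growth.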

Pseudomonas aeruginosa = experiment: Antibacterial activity against Pseudomonas aeruginosa DM23155 by two fold serial dilution method; format: functional; summary of the method: as §2
Bacillus cereus = experiment: Antibacterial activity against Bacillus cereus ATCC11778 by two fold serial dilution method; format: functional; summary of the method: as §2
[4] = Selectivity index, ratio of HC50 for New Zealand white rabbit RBC to MIC for Candida albicans ATCC 10231
Candida albicans [5] = experiment: Antifungal activity against Candida albicans ATCC11651 after 24 hrs by two fold serial dilution method; format: functional; conditions: ATCC11651, 24 h; summary of the method: as §1
Klebsiella pneumoniae = experiment: Antibacterial activity against Klebsiella pneumoniae DM4299 by two fold serial dilution method; format: functional; summary of the method: as §2
Staphylococcus aureus [6] = experiment: Antibacterial activity against methicillin resistant Staphylococcus aureus DM21455 by two fold serial dilution method; format: functional
Summary of the method: (§3)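 Broth microdilution per CLSI guidelines with minor modifications, run in Mueller−Hinton broth; MIC is the lowest concentration giving no visible growth.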

Staphylococcus aureus [7] = experiment: Antibacterial activity against methicillin resistant Staphylococcus aureus DM9808R by two fold serial dilution method; format: functional; summary of the method: as §3
Candida albicans [8] = experiment: Antifungal activity against Candida albicans DF1976R after 24 hrs by two fold serial dilution method; format: functional; summary of the method: as §1
Candida albicans [9] = experiment: Antifungal activity against Candida albicans ATCC90028 after 24 hrs by two fold serial dilution method; format: functional; conditions: ATCC90028, 24 h; summary of the method: as §1
Candida albicans [10] = experiment: Antifungal activity against Candida albicans ATCC24433 after 24 hrs by two fold serial dilution method; format: functional; conditions: ATCC24433, 24 h; summary of the method: as §1
[11] = Dissociation constant, pKa of compound; format: physicochemical

SMILES	MIC (Candida albicans [1]) [µg/mL]	MIC (Candida albicans [2]) [µg/mL]	Selectivity Index [4]	further results
COc1c(OCC2CO2)cc2oc3cc(OCC4CO4)c(CC=C(C)C)c(O)c3c(=O)c2c1CC=C(C)C (stereo not given)	> 50	> 50	–	–
CCCN(CCC)CC(O)COc1cc2oc3cc(OCC(O)CN(CCC)CCC)c(OC)c(CC=C(C)C)c3c(=O)c2c(O)c1CC=C(C)C (stereo not given)	3.13 (≈ 4.32 µM)	3.13 (≈ 4.32 µM)	> 128	MIC (Staphylococcus aureus [3]): 6.25 to 12.5 µg/mL (≈ 8.62 to 17.2 µM); MIC (Pseudomonas aeruginosa): > 50 µg/mL; MIC (Bacillus cereus): 6.25 to 12.5 µg/mL (≈ 8.62 to 17.2 µM); MIC (Candida albicans [5]): 6.25 µg/mL (≈ 8.62 µM); MIC (Klebsiella pneumoniae): > 50 µg/mL; MIC (Staphylococcus aureus [6]): 6.25 to 12.5 µg/mL (≈ 8.62 to 17.2 µM); MIC (Staphylococcus aureus [7]): 6.25 to 12.5 µg/mL (≈ 8.62 to 17.2 µM); MIC (Candida albicans [8]): 6.25 µg/mL (≈ 8.62 µM); MIC (Candida albicans [9]): 6.25 µg/mL (≈ 8.62 µM); MIC (Candida albicans [10]): 6.25 µg/mL (≈ 8.62 µM)
CCCCCCNCC(O)COc1cc2oc3cc(OCC(O)CNCCCCCC)c(OC)c(CC=C(C)C)c3c(=O)c2c(O)c1CC=C(C)C (stereo not given)	12.5 (≈ 17.2 µM)	12.5 (≈ 17.2 µM)	27.5	–
COc1c(OCC(=O)N[C@@H](CCCNC(=N)N)C(N)=O)cc2oc3cc(OCC(=O)N[C@@H](CCCNC(=N)N)C(N)=O)c(CC=C(C)C)c(O)c3c(=O)c2c1CC=C(C)C	6.25 (≈ 7.47 µM)	6.25 (≈ 7.47 µM)	20.5	–
COc1c(OCC(O)C[N+](C)(C)C)cc2oc3cc(OCC(O)C[N+](C)(C)C)c(CC=C(C)C)c(O)c3c(=O)c2c1CC=C(C)C.[I-].[I-] (stereo not given)	12.5	12.5	2.9	–
CCN(CC)CC(O)COc1cc2oc3cc(OCC(O)CN(CC)CC)c(OC)c(CC=C(C)C)c3c(=O)c2c(O)c1CC=C(C)C (stereo not given)	6.25 (≈ 9.34 µM)	6.25 (≈ 9.34 µM)	5.6	MIC (Staphylococcus aureus [3]): 1.56 to 3.13 µg/mL (≈ 2.33 to 4.68 µM); MIC (Pseudomonas aeruginosa): 25 to 50 µg/mL (≈ 37.4 to 74.8 µM); MIC (Bacillus cereus): 1.56 to 3.13 µg/mL (≈ 2.33 to 4.68 µM); MIC (Klebsiella pneumoniae): 25 to 50 µg/mL (≈ 37.4 to 74.8 µM); MIC (Staphylococcus aureus [6]): 1.56 to 3.13 µg/mL (≈ 2.33 to 4.68 µM); MIC (Staphylococcus aureus [7]): 1.56 to 3.13 µg/mL (≈ 2.33 to 4.68 µM)
C[C@@H]1[C@H](O)[C@@H](C)/C=C/C=C/C=C/C=C/C=C/C=C/C=C/[C@H](O[C@@H]2O[C@H](C)[C@@H](O)[C@H](N)[C@@H]2O)C[C@@H]2O[C@](O)(C[C@@H](O)C[C@@H](O)[C@H](O)CC[C@@H](O)C[C@@H](O)CC(=O)O[C@H]1C)C[C@H](O)[C@H]2C(=O)O [AMPHOTERICIN B]	0.2 (≈ 0.216 µM)	–	–	–
COC(=O)[C@H](CCCNC(=N)N)NC(=O)COc1cc2oc3cc(OCC(=O)N[C@@H](CCCNC(=N)N)C(=O)OC)c(OC)c(CC=C(C)C)c3c(=O)c2c(O)c1CC=C(C)C	6.25 (≈ 7.21 µM)	6.25 (≈ 7.21 µM)	37.1	–
COc1c(OCC(O)CNCCN)cc2oc3cc(OCC(O)CNCCN)c(CC=C(C)C)c(O)c3c(=O)c2c1CC=C(C)C (stereo not given)	12.5 (≈ 19.4 µM)	6.25 (≈ 9.72 µM)	2.4 to 4.8	–
COc1c(OCC(O)CNCCNCCN)cc2oc3cc(OCC(O)CNCCNCCN)c(CC=C(C)C)c(O)c3c(=O)c2c1CC=C(C)C (stereo not given)	12.5 (≈ 17.1 µM)	6.25 (≈ 8.57 µM)	13.2 to 26.4	–
COc1c(OCC(=O)N[C@@H](CCCNC(=N)N)C(=O)OC(C)(C)C)cc2oc3cc(OCC(=O)N[C@@H](CCCNC(=N)N)C(=O)OC(C)(C)C)c(CC=C(C)C)c(O)c3c(=O)c2c1CC=C(C)C	6.25 (≈ 6.57 µM)	12.5 (≈ 13.1 µM)	6.3 to 12.6	–
COc1c(OCC(O)CN2CCNCC2)cc2oc3cc(OCC(O)CN4CCNCC4)c(CC=C(C)C)c(O)c3c(=O)c2c1CC=C(C)C (stereo not given)	12.5 (≈ 18 µM)	12.5 (≈ 18 µM)	2.6	pKa [11]: 9.55
COc1c(OCC(O)CN2CCCCC2)cc2oc3cc(OCC(O)CN4CCCCC4)c(CC=C(C)C)c(O)c3c(=O)c2c1CC=C(C)C (stereo not given)	6.25 (≈ 9.02 µM)	6.25 (≈ 9.02 µM)	5.1	pKa [11]: 11.2
CCC(C)n1ncn(-c2ccc(N3CCN(c4ccc(OCC5COC(Cn6cncn6)(c6ccc(Cl)cc6Cl)O5)cc4)CC3)cc2)c1=O (stereo not given) [ITRACONAZOLE]	6.25 (≈ 8.86 µM)	–	–	–
CC[N+](C)(CC)CC(O)COc1cc2oc3cc(OCC(O)C[N+](C)(CC)CC)c(OC)c(CC=C(C)C)c3c(=O)c2c(O)c1CC=C(C)C.[I-].[I-] (stereo not given)	6.25	12.5	2.9 to 5.7	–
CCCCN(C)CC(O)COc1cc2oc3cc(OCC(O)CN(C)CCCC)c(OC)c(CC=C(C)C)c3c(=O)c2c(O)c1CC=C(C)C (stereo not given)	3.13 (≈ 4.49 µM)	3.13 (≈ 4.49 µM)	15.5	MIC (Candida albicans [5]): 6.25 µg/mL (≈ 8.97 µM); MIC (Candida albicans [8]): 3.13 µg/mL (≈ 4.49 µM); MIC (Candida albicans [9]): 3.13 µg/mL (≈ 4.49 µM); MIC (Candida albicans [10]): 6.25 µg/mL (≈ 8.97 µM)
CCCCCCCCNCC(O)COc1cc2oc3cc(OCC(O)CNCCCCCCCC)c(OC)c(CC=C(C)C)c3c(=O)c2c(O)c1CC=C(C)C (stereo not given)	> 50	> 50	–	–
COc1c(O)cc2oc3cc(O)c(CC=C(C)C)c(O)c3c(=O)c2c1CC=C(C)C [MANGOSTIN]	> 50	> 50	< 0.2	–

SMILES	MIC (Candida albicans [1]) [µg/mL]	MIC (Candida albicans [2]) [µg/mL]	Selectivity Index [4]	further results
COc1c(OCC(O)CN)cc2oc3cc(OCC(O)CN)c(CC=C(C)C)c(O)c3c(=O)c2c1CC=C(C)C (stereo not given)	6.25 (≈ 11.2 µM)	6.25 (≈ 11.2 µM)	7.9	pKa [11]: 10.5
COc1c(OCC(O)CN(C)Cc2ccccc2)cc2oc3cc(OCC(O)CN(C)Cc4ccccc4)c(CC=C(C)C)c(O)c3c(=O)c2c1CC=C(C)C (stereo not given)	6.25 (≈ 8.17 µM)	12.5 (≈ 16.3 µM)	> 32	–
COc1c(OCC(O)CNCCNC(=N)N)cc2oc3cc(OCC(O)CNC(=N)N)c(CC=C(C)C)c(O)c3c(=O)c2c1CC=C(C)C (stereo not given)	6.25 (≈ 9.14 µM)	6.25 (≈ 9.14 µM)	8.6	–
COc1c(OCC(O)CNC(CO)(CO)CO)cc2oc3cc(OCC(O)CNC(CO)(CO)CO)c(CC=C(C)C)c(O)c3c(=O)c2c1CC=C(C)C (stereo not given)	6.25 (≈ 8.17 µM)	6.25 (≈ 8.17 µM)	3.9	–
COc1c(OCC(O)Cn2ccnc2)cc2oc3cc(OCC(O)Cn4ccnc4)c(CC=C(C)C)c(O)c3c(=O)c2c1CC=C(C)C (stereo not given)	12.5 (≈ 19 µM)	12.5 (≈ 19 µM)	> 32	–
CN(C/C=C/C#CC(C)(C)C)Cc1cccc2ccccc12 [TERBINAFINE]	3.13 (≈ 10.7 µM)	–	–	–
CCCC[N+](C)(CCCC)CC(O)COc1cc2oc3cc(OCC(O)C[N+](C)(CCCC)CCCC)c(OC)c(CC=C(C)C)c3c(=O)c2c(O)c1CC=C(C)C.[I-].[I-] (stereo not given)	6.25	6.25	5.3	–
Clc1ccc(COC(Cn2ccnc2)c2ccc(Cl)cc2Cl)c(Cl)c1 (stereo not given) [MICONAZOLE]	0.39 (≈ 0.937 µM)	–	–	–
COc1c(OCC(O)CN(C)C)cc2oc3cc(OCC(O)CN(C)C)c(CC=C(C)C)c(O)c3c(=O)c2c1CC=C(C)C (stereo not given)	6.25 (≈ 10.2 µM)	6.25 (≈ 10.2 µM)	4.8	–
COc1c(OCC(O)CNC2CCCCCCC2)cc2oc3cc(OCC(O)CNC4CCCCCCC4)c(CC=C(C)C)c(O)c3c(=O)c2c1CC=C(C)C (stereo not given)	6.25 (≈ 8.04 µM)	6.25 (≈ 8.04 µM)	29.7	–
CCCCCCN(CCCCCC)CC(O)COc1cc2oc3cc(OCC(O)CN(CCCCCC)CCCCCC)c(OC)c(CC=C(C)C)c3c(=O)c2c(O)c1CC=C(C)C (stereo not given)	12.5 (≈ 14 µM)	12.5 (≈ 14 µM)	> 32	–
COc1c(OCC(O)CN2CCOCC2)cc2oc3cc(OCC(O)CN4CCOCC4)c(CC=C(C)C)c(O)c3c(=O)c2c1CC=C(C)C (stereo not given)	6.25 (≈ 8.97 µM)	6.25 (≈ 8.97 µM)	> 64	–
CC[C@@H]([C@H](C)O)n1ncn(-c2ccc(N3CCN(c4ccc(OC[C@@H]5CO[C@@](Cn6cncn6)(c6ccc(F)cc6F)C5)cc4)CC3)cc2)c1=O [POSACONAZOLE]	12.5 (≈ 17.8 µM)	–	–	–
CCCNCC(O)COc1cc2oc3cc(OCC(O)CNCCC)c(OC)c(CC=C(C)C)c3c(=O)c2c(O)c1CC=C(C)C (stereo not given)	6.25 (≈ 9.75 µM)	6.25 (≈ 9.75 µM)	11.6	–
COc1c(OCC(O)CN2CCCC2)cc2oc3cc(OCC(O)CN4CCCC4)c(CC=C(C)C)c(O)c3c(=O)c2c1CC=C(C)C (stereo not given)	6.25 (≈ 9.4 µM)	6.25 (≈ 9.4 µM)	4.2	pKa [11]: 11.3
COc1c(OCC(O)CNCCNCCNCCN)cc2oc3cc(OCC(O)CNCCNCCNCCN)c(CC=C(C)C)c(O)c3c(=O)c2c1CC=C(C)C (stereo not given)	25 (≈ 30.7 µM)	12.5 (≈ 15.3 µM)	14.9 to 29.8	–
COC(=O)[C@H](CCCNC(=N)N)NC(=O)[C@H](CCCNC(=N)N)NC(=O)COc1cc2oc3cc(OCC(=O)N[C@@H](CCCNC(=N)N)C(=O)N[C@@H](CCCNC(=N)N)C(=O)OC)c(OC)c(CC=C(C)C)c3c(=O)c2c(O)c1CC=C(C)C	12.5 (≈ 10.6 µM)	6.25 (≈ 5.3 µM)	22.2 to 44.4	–
COc1c(OCC(O)CNCc2ccc(F)cc2)cc2oc3cc(OCC(O)CNCc4ccc(F)cc4)c(CC=C(C)C)c(O)c3c(=O)c2c1CC=C(C)C (stereo not given)	6.25 (≈ 8.09 µM)	6.25 (≈ 8.09 µM)	> 64	–
